In ChEMBL document CHEMBL1250442, “Inhibiting gene expression at transcription start sites in chromosomal DNA with antigene RNAs” (Nat Chem Biol, 2005):
pIC50: −log10 of the molar value. Active and inactive are the calls of the source. No cut-off for these calls is given here.

Columns and labels:
T47D [1] = assay: Effect of DNA methylation at (+216) CpG site near PR-B transcription start site (-9) in human T47D cells by sodium bisulfite sequencing analysis; assay type: functional, cell-based
Method in brief: (§1)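 T47D cells grown in RPMI-1640 with 10% FBS, 0.5% NEAA, insulin and P/S at 37 °C, 5% CO2. They were plated at 80,000 cells/well 2 days before lipid transfection with 25 nM or 100 nM duplex, with medium changed at 24 h. Cells were harvested 5 days post-transfection. 100 ng bisulfite-treated DNA was PCR-amplified, and products were TA-cloned. 5–15 colonies per plate were sequenced.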

T47D [2] = assay: Effect of DNA methylation at (-75) CpG site near PR-B transcription start site (-9) in human T47D cells by sodium bisulfite sequencing analysis; assay type: functional, cell-based
Method in brief: (§2)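 T47D cells (RPMI-1640, 10% FBS, NEAA, insulin; 37 °C, 5% CO2) transfected with agRNA duplexes via Oligofectamine, medium changed at 24 h. Genomic DNA bisulphite-treated, regions around AR and hPR-B start sites PCR-amplified (HotStarTaq, 100 ng treated DNA), gel-purified, TOPO TA cloned; 5–15 colonies per plate miniprepped and sequenced.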

T47D [3] = assay: Effect of DNA methylation at (+398) CpG site near PR-B transcription start site (-9) in human T47D cells by sodium bisulfite sequencing analysis; assay type: functional, cell-based; method in brief: as §1
T47D [4] = assay: Inhibition of PR-B gene expression in human T47D cells at 25 nM by syber green assay; assay type: functional
Method in brief: (§3)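 T47D cells plated at 80,000/well without antibiotics two days before Oligofectamine transfection with agRNA duplex (25 or 100 nM final); medium changed at 24 h, harvest day 5 unless stated otherwise. TRIzol total RNA; PR mRNA by real-time PCR with SYBR Green: 50 °C 2 min, 95 °C 10 min, 40 cycles 95 °C 15 s/60 °C 1 min.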

T47D [5] = assay: Effect of DNA methylation at (+337) CpG site near PR-B transcription start site (-9) in human T47D cells by sodium bisulfite sequencing analysis; assay type: functional, cell-based; method in brief: as §1
T47D [6] = assay: Inhibition of PR-B gene expression in human T47D cells at 25 nM in presence of 4 uM of 5-aza-Dc
T47D [7] = assay: Inhibition of PR-A gene expression in human T47D cells by syber green assay; assay type: functional, cell-based; method in brief: as §3
T47D [8] = assay: Effect of DNA methylation at (+190) CpG site near PR-B transcription start site (-9) in human T47D cells by sodium bisulfite sequencing analysis; assay type: functional, cell-based; method in brief: as §1
T47D [9] = assay: Effect of DNA methylation at (+362) CpG site near PR-B transcription start site (-9) in human T47D cells by sodium bisulfite sequencing analysis; assay type: functional, cell-based; method in brief: as §1
T47D [10] = assay: Effect of DNA methylation at (+173) CpG site near PR-B transcription start site (-9) in human T47D cells by sodium bisulfite sequencing analysis; assay type: functional, cell-based; method in brief: as §1
T47D [11] = assay: Effect of DNA methylation at (+379) CpG site near PR-B transcription start site (-9) in human T47D cells by sodium bisulfite sequencing analysis; assay type: functional, cell-based; method in brief: as §1
T47D [12] = assay: Inhibition of PR-B gene expression in human T47D cells at 25 nM by syber green assay in presence of 10 nM estradiol; assay type: functional, cell-based
T47D [13] = assay: Effect of DNA methylation at (+125) CpG site near PR-B transcription start site (-9) in human T47D cells by sodium bisulfite sequencing analysis; assay type: functional, cell-based; method in brief: as §1
T47D [14] = assay: Effect of DNA methylation at (-46) CpG site near PR-B transcription start site (-9) in human T47D cells by sodium bisulfite sequencing analysis; assay type: functional, cell-based; method in brief: as §2
T47D [15] = assay: Effect of DNA methylation at (+20) CpG site near PR-B transcription start site (-9) in human T47D cells by sodium bisulfite sequencing analysis; assay type: functional, cell-based; method in brief: as §1
T47D [16] = assay: Effect of DNA methylation at (+107) CpG site near PR-B transcription start site (-9) in human T47D cells by sodium bisulfite sequencing analysis; assay type: functional, cell-based; method in brief: as §1
T47D [17] = assay: Effect of DNA methylation at (+267) CpG site near PR-B transcription start site (-9) in human T47D cells by sodium bisulfite sequencing analysis; assay type: functional, cell-based; method in brief: as §1
T47D [18] = assay: Effect of DNA methylation at (-112) CpG site near PR-B transcription start site (-9) in human T47D cells by sodium bisulfite sequencing analysis; assay type: functional, cell-based; method in brief: as §2
T47D [19] = assay: Effect of DNA methylation at (+319) CpG site near PR-B transcription start site (-9) in human T47D cells by sodium bisulfite sequencing analysis; assay type: functional, cell-based; method in brief: as §1
T47D [20] = assay: Inhibition of PR-A gene expression in human T47D cells harboring inactive DNA methyltransferase-1 at 25 nM by syber green assay; assay type: functional, cell-based
T47D [21] = assay: Effect of DNA methylation at (+162) CpG site near PR-B transcription start site (-9) in human T47D cells by sodium bisulfite sequencing analysis; assay type: functional, cell-based; method in brief: as §1
T47D [22] = assay: Effect of DNA methylation at (+149) CpG site near PR-B transcription start site (-9) in human T47D cells by sodium bisulfite sequencing analysis; assay type: functional, cell-based; method in brief: as §1
T47D [23] = assay: Inhibition of PR-B gene expression in human T47D cells harboring inactive DNA methyltransferase-1 at 25 nM by syber green assay; assay type: functional, cell-based
T47D [24] = assay: Inhibition of PR-B mRNA gene expression in human T47D cells at 100 nM by syber green assay; assay type: functional
Method in brief: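 T47D cells in RPMI-1640 with 10% FBS, NEAA, insulin, 37 °C, 5% CO2. Plated two days before transfection without antibiotics. Oligofectamine-mediated duplex RNA transfection at 100 nM final, medium changed at 24 h, harvest five days post-transfection. Total RNA extracted with TRIzol. hPR mRNA quantified by SYBR Green qPCR: 50 °C 2 min, 95 °C 10 min, then 40 cycles of 95 °C 15 s / 60 °C 1 min.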

T47D [25] = assay: Inhibition of PR-B gene expression in human T47D cells by syber green assay; assay type: functional, cell-based; method in brief: as §3
T47D [26] = assay: Effect of DNA methylation at (+225) CpG site near PR-B transcription start site (-9) in human T47D cells by sodium bisulfite sequencing analysis; assay type: functional, cell-based; method in brief: as §1
T47D [27] = assay: Effect of DNA methylation at (+166) CpG site near PR-B transcription start site (-9) in human T47D cells by sodium bisulfite sequencing analysis; assay type: functional, cell-based; method in brief: as §1
T47D [28] = assay: Inhibition of PR-A gene expression in human T47D cells at 25 nM in presence of 4 uM of 5-aza-Dc
T47D [29] = assay: Effect of DNA methylation at (+356) CpG site near PR-B transcription start site (-9) in human T47D cells by sodium bisulfite sequencing analysis; assay type: functional, cell-based; method in brief: as §1
T47D [30] = assay: Effect of DNA methylation at (-23) CpG site near PR-B transcription start site (-9) in human T47D cells by sodium bisulfite sequencing analysis; assay type: functional, cell-based; method in brief: as §2
T47D [31] = assay: Inhibition of PR-A mRNA gene expression in human T47D cells at 100 nM by syber green assay; assay type: functional; method in brief: as §3
T47D [32] = assay: Effect of DNA methylation at (+112) CpG site near PR-B transcription start site (-9) in human T47D cells by sodium bisulfite sequencing analysis; assay type: functional, cell-based; method in brief: as §1
T47D [33] = assay: Effect of DNA methylation at (+295) CpG site near PR-B transcription start site (-9) in human T47D cells by sodium bisulfite sequencing analysis; assay type: functional, cell-based; method in brief: as §1
T47D [34] = assay: Inhibition of PR-A gene expression in human T47D cells at 25 nM by syber green assay in presence of 10 nM estradiol; assay type: functional, cell-based
T47D [35] = assay: Effect of DNA methylation at (+335) CpG site near PR-B transcription start site (-9) in human T47D cells by sodium bisulfite sequencing analysis; assay type: functional, cell-based; method in brief: as §1
T47D [36] = assay: Effect of DNA methylation at (+353) CpG site near PR-B transcription start site (-9) in human T47D cells by sodium bisulfite sequencing analysis; assay type: functional, cell-based; method in brief: as §1
T47D [37] = assay: Effect of DNA methylation at (+45) CpG site near PR-B transcription start site (-9) in human T47D cells by sodium bisulfite sequencing analysis; assay type: functional, cell-based; method in brief: as §2
T47D [38] = assay: Cytotoxicity against human T47D cells assessed as effect on cellular morphology; assay type: cell-based
T47D [39] = assay: Inhibition of PR-A gene expression in human T47D cells at 25 nM by syber green assay; assay type: functional; method in brief: as §3
T47D [40] = assay: Effect of DNA methylation at (+41) CpG site near PR-B transcription start site (-9) in human T47D cells by sodium bisulfite sequencing analysis; assay type: functional, cell-based; method in brief: as §2

## Cc1cn(CC(=O)N(CCNC(=O)CN(CCNC(=O)CN(CCNC(=O)CN(CCNC(=O)CN(CCNC(=O)CN(CCNC(=O)CN(CCNC(=O)CN(CCNC(=O)CN(CCNC(=O)CN(CCNC(=O)CN(CCNC(=O)CN(CCNC(=O)CN(CCNC(=O)CN(CCNC(=O)CN(CCNC(=O)CN(CCNC(=O)CN(CCNC(=O)CN(CCNC(=O)CN(CCNC(=O)CN(CCNC(=O)CN)C(=O)Cn2ccc(=O)[nH]c2=O)C(=O)Cn2cnc3c(=O)[nH]c(N)nc32)C(=O)Cn2ccc(=O)[nH]c2=O)C(=O)Cn2ccc(N)nc2=O)C(=O)Cn2ccc(=O)[nH]c2=O)C(=O)Cn2cnc3c(=O)[nH]c(N)nc32)C(=O)Cn2cnc3c(=O)[nH]c(N)nc32)C(=O)Cn2ccc(N)nc2=O)C(=O)Cn2ccc(N)nc2=O)C(=O)Cn2cnc3c(N)ncnc32)C(=O)Cn2cnc3c(=O)[nH]c(N)nc32)C(=O)Cn2ccc(=O)[nH]c2=O)C(=O)Cn2ccc(N)nc2=O)C(=O)Cn2ccc(N)nc2=O)C(=O)Cn2cnc3c(N)ncnc32)C(=O)Cn2ccc(N)nc2=O)C(=O)Cn2cnc3c(N)ncnc32)C(=O)Cn2cnc3c(=O)[nH]c(N)nc32)C(=O)Cn2ccc(N)nc2=O)CC(=O)NCCN(CC(=O)NCC(=O)O)C(=O)Cn2cc(C)c(=O)[nH]c2=O)c(=O)[nH]c1=O
T47D [1]
  Activity: inactive
T47D [2]
  Activity: inactive
T47D [3]
  Activity: inactive
T47D [4]
  inhibition at 0.025 µM: 88%
T47D [5]
  Activity: inactive
T47D [6]
  inhibition: Active
T47D [7]
  pIC50: 8.60
T47D [8]
  Activity: inactive
T47D [9]
  Activity: inactive
T47D [10]
  Activity: inactive
T47D [11]
  Activity: inactive
T47D [12]
  inhibition: Active
T47D [13]
  Activity: inactive
T47D [14]
  Activity: inactive
T47D [15]
  Activity: inactive
T47D [16]
  Activity: inactive
T47D [17]
  Activity: inactive
T47D [18]
  Activity: inactive
T47D [19]
  Activity: inactive
T47D [20]
  inhibition: Active
T47D [21]
  Activity: inactive
T47D [22]
  Activity: inactive
T47D [23]
  inhibition: Active
T47D [24]
  inhibition at 0.1 µM: 100%
T47D [25]
  pIC50: 8.60
T47D [26]
  Activity: inactive
T47D [27]
  Activity: inactive
T47D [28]
  inhibition: Active
T47D [29]
  Activity: inactive
T47D [30]
  Activity: inactive
T47D [31]
  inhibition at 0.1 µM: 95%
T47D [32]
  Activity: inactive
T47D [33]
  Activity: inactive
T47D [34]
  inhibition: Active
T47D [35]
  Activity: inactive
T47D [36]
  Activity: inactive
T47D [37]
  Activity: inactive
T47D [38]
  Activity: Non-toxic
T47D [39]
  inhibition at 0.025 µM: 79%
T47D [40]
  Activity: inactive
